Only some compounds are listed: those with a hit (about 2% of all), similar ones and a draw of the others.
NR2E3 ag-1: NR2E3 agonists in two-hybrid cells, primary screen, cell-based, luminescence, CHO-S, Gal4-NCOR/VP16-NR2E3; inhibition of corepressor binding, % at 3.98 µM; Photoreceptor-specific nuclear receptor (Homo sapiens), Q9Y5X4; AID 602229, 2012; luciferase; 360,000 tested, 0.35% active;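 active = inhibition above the mean of all tested compounds plus 3 SD, cut at about 70% in these data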;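 note: 0% = DMSO with NR2E3 transfected cells and 100% = cells lacking NR2E3 construct; higher means lower luciferase signal from less NR2E3 corepressor binding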
Target sequence (Q9Y5X4 whole entry, looked up, the tested form may be a part): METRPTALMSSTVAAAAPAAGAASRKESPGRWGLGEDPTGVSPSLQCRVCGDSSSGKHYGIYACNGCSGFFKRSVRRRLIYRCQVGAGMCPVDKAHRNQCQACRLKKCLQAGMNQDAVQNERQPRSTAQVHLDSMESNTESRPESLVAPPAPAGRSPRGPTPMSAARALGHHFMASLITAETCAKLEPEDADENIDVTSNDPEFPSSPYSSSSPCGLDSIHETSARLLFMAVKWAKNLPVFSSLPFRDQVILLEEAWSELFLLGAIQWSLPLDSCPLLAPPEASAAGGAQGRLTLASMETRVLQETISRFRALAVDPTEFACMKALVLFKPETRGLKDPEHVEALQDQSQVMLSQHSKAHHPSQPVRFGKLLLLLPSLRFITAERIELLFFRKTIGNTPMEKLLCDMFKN
NR2E3 ag-2: inhibitors of NR2E3-RetCOR corepressor binding, primary screen, NR2E3 agonist project, biochemical, TR-FRET, GST-NR2E3, biotin-RetCOR; 1536-well; inhibition of corepressor binding, % at 4.78 µM; 320,000 tested, 0.12% active; AID 2300, 2010;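 active = percent inhibition above the cutoff of mean plus 3 SD of all tested compounds, set per screening campaign, cut at about 20% in these data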;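 note: 0% = DMSO wells and 100% = biotin wells as full block of FRET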
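system = GST-tagged NR2E3 plus biotinylated RetCOR corepressor | input = 1.35 nM GST-NR2E3 | also added = 7 nM biotin-RetCOR | schedule = 5 h incubation at 4 °C | measured by = TR-FRET with europium anti-GST and streptavidin-D2, 340 nm excitation | read-out = percent loss of FRET ratio relative to control wells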
EBV LMP1 NFkB: EBV LMP1-driven NF-kappaB luciferase reporter inhibitors, primary screen, cell-based, luminescence, single point; LMP1-induced NF-kappaB luciferase reporter cells; inhibition, % at 12.5 µM; 350,000 tested, 0.69% active; AID 504558, 2011; in the data active = inhibition above about 41%; inconclusive = no clear call, values can overlap the other calls;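 note: 0% = neutral control wells and 100% = reference inhibitor control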
HIF act: HIF pathway transcriptional activators, primary screen, cell-based, U2OS HRE-luciferase, luminescence; U2OS HRE-luciferase reporter; normalized: DMSO 0%, desferrioxamine 100%; activation, % at 7.5 µM (by protocol); 300,000 tested, 0.32% active; AID 1910, 2009;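 active = mean activation of at least 10% of the iron chelator positive control signal, with at least half of replicates also reaching 10%; inconclusive = mean and replicate majority disagree about reaching 10%; inactive = mean and most replicates under 10%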
TROY NFkB inh: inhibitors of TROY-driven NF-kB signaling, primary screen, Q293 LMP1-TROYcd cells, NF-kB luciferase, uHTS; 360,000 tested, 0.98% active; AID 1347056, 2019; Q293 LMP1-TROYcd NF-kB luciferase reporter, 4 h; inhibition, % at 10 µM;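 active = compounds whose plate-normalised and pattern-corrected inhibition of the luciferase reporter signal at the single screening dose is 50% or more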
Starred values were filed as active, the others as inactive; ? = inconclusive; . = not tested or not shown.

SMILES	NR2E3 ag-1	NR2E3 ag-2	EBV LMP1 NFkB	HIF act	TROY NFkB inh
CC1(C)CC(=O)C2=C(C1)OC1=C(C(=O)CC(C)(C)C1)C2c1ccc(O)cc1O	-3	1	1	-3	82*
Cn1cccc1CC(=O)NNC(=S)Nc1ccccc1Cl	-7	0	58*	0	-12
CN(CC(=O)Nc1cccc(F)c1)C(=O)CN1C(=O)C2CC=CCC2C1=O (configuration not stated)	7	-4	5	0	-7
CCN(CC)S(=O)(=O)c1ccc(Cl)c(NC(=O)COC(=O)c2cc(-c3ccccc3Cl)nc3ccccc23)c1	12	-1	-5	0	95*
CCSc1n[nH]c2nc3c(c(=O)n12)C1(CCCCC1)Cc1ccccc1-3	-17	8	-7	0	52*
COc1cnc(-c2ccccc2)nc1OC	-1	2	-3	2	-16
COc1cc(S(=O)(=O)NCC(c2ccco2)N2CCCCC2)ccc1NC(C)=O (configuration not stated)	17	0	5	.	-9
CC1(C)CC[C@]2(C(=O)O)CC[C@]3(C)C(=CCC4[C@]56CC[C@@](O)(OC5)C(C)(C)C6CC[C@]43C)C2C1 (some centres not stated)	-17	.	.	.	65*
CC1(C(=O)Nc2cccc(NS(C)(=O)=O)c2)Cc2c(-c3ccc(C(N)=O)cc3)ccnc2O1 (configuration not stated)	4	.	.	.	-9
COc1ccc(/C(C)=N/NC(=O)c2cccc(S(=O)(=O)N3CCCC3)c2)c(O)c1	-9	-3	16	33*	23
COc1ccc(S(=O)(=O)Nc2ccc3c(c2)n(C)c(=O)n3C)cc1C	21	2	-18	-7	1
COc1ccc(C=NNc2nc3ccccc3s2)cc1	-138	.	?	.	57*
c1ccc(-c2ccc3ccccc3n2)cc1	-40	-1	-31	4	-56
CCOC(=O)/C(C#N)=C/c1cc(C)n(-c2ccc(C)cc2)c1C	-82	4	-48	3	50*
CCCCOC(=O)C1=C(C)N(C)C(=O)NC1c1cc2c(cc1Br)OCO2 (configuration not stated)	-21	.	-9	.	-9
CC1CCCN(S(=O)(=O)c2cc3c4c(c2)C(C)C(=O)N4CCC3)C1 (configuration not stated)	2	0	69*	-1	-12
CCc1nc(SCC(=O)NCc2ccco2)c2c(=O)n(C)c(=O)n(C)c2n1	-10	1	-8	0	15
Cc1cc(C)c2c(N)c3cccc(C)c3nc2n1	-49	2	-23	.	-50
CC(=O)c1cccc(N(C(=O)c2ccccn2)C(C(=O)NC2CCCCC2)c2ccccc2)c1 (configuration not stated)	-4	1	-5	39*	-16
COc1cccc(NC(=O)c2sc3nc4n(c(=O)c3c2C)CCC4)c1	-50	1	-13	3	-39
CCOC(=O)N1CCN(C(=O)C(=O)Nc2sc3c(c2C(=O)O)CC(C)(C)OC3)CC1	-22	-3	-2	0	9
Cc1ccc(C(=O)Cn2cnc3ccccc3c2=O)cc1	-74	3	-25	.	54*
Nc1nonc1-c1nc2ccccc2n1Cc1ccc(F)cc1Cl	-7	1	-18	-1	54*
COc1cccc(C2=CC(=O)C[C@H](c3ccc4c(c3)OCO4)C2)c1	-10	3	48*	.	-12
CC(=C/c1ccccc1)/C=N/n1c(-c2ccncc2)n[nH]c1=S	-61	5	56*	1	52*
SMILES	NR2E3 ag-1	NR2E3 ag-2	EBV LMP1 NFkB	HIF act	TROY NFkB inh
Cc1nnc(NS(=O)(=O)c2ccc(Br)cc2)s1	3	-1	-4	0	0
O=C(NCc1ccccc1)C1=C[C@H](C2CCCCC2)C[C@H](OCCCCO)O1	25	2	-1	-2	-29
COc1cc(NC(=O)c2cc3ccccc3cc2O)c(OC)cc1Cl	-55	-1	9	-12	45
COc1cc2cc(NC(C)=O)cc(NCc3ccccc3)c2cc1OC	-60	.	-20	-1	59*
Fc1ccc2cnc(CCO[C@H]3CCCCO3)cc2c1	-125	.	15	.	9
Cc1ccc2nc(NC(=O)c3ccccn3)sc2c1	16	4	82*	-7	86*
CCc1ccc(C(=O)Nc2ccc(OC)c(S(=O)(=O)N3CCOCC3)c2)cc1	7	0	-5	0	4
COc1ccccc1CNC(=O)c1cc(-c2ccccc2)n(Cc2cc(C)no2)n1	-11	6	2	.	-12
C/C(CC(=O)Nc1cc(C)ccn1)=N\NC(=O)c1cccc(C)c1O	-30	4	-72	5	-3
Cc1ccccc1OCC(=O)OCC(=O)NC1CC1	-2	4	-1	.	11
COc1cc(/C=C/[N+](=O)[O-])ccc1OC(=O)c1cc2ccccc2oc1=O	14	3	15	-16	53*
CCOC(=O)c1c2c(n(C)c1C)C(=O)C(=O)c1ccc(Br)cc1-2	-24	4	77*	-8	45
CC1(C)CC(=O)C2=C(C1)OC1=C(C(=O)CC(C)(C)C1)C2c1ccc(O)c([N+](=O)[O-])c1	-11	3	4	1	8
CCOC(=O)c1nc(Nc2ccc(Nc3ccccc3)cc2)c2ccccc2n1	-11	.	4	0	54*
O=C(N/N=C/c1ccccc1O)c1cccc(C(F)(F)F)c1	-9	-6	8	41*	-42
O=C1c2ccccc2NC(c2ccc3c(c2)OCCO3)N1c1ccc2c(c1)OCCO2 (configuration not stated)	-109	3	21	0	59*
CCc1ccc(NC(=O)c2cnn3ccccc23)cc1	-99	1	35	-3	53*
O=C(O)c1ccccc1Nc1cccc(OCc2ccc3ccccc3n2)c1	-13	4	82*	.	24
O=C(Nc1ccc(CN2CCOCC2)cc1)c1ccc(-c2cc(Cl)ccc2Cl)o1	4	-3	6	0	51*
CCOc1ccc(OCCC(=O)OCC(=O)c2c(N)n(CC(C)C)c(=O)n(C)c2=O)cc1	24	.	-4	.	20
CC(C(=O)O/N=C(\N)c1ccccn1)c1ccc([N+](=O)[O-])cc1 (configuration not stated)	-42	1	-1	0	44
CC(C)OCCCNC(=O)C1CCC(CNS(=O)(=O)c2ccccc2)CC1 (configuration not stated)	14	-1	67*	-1	16
Cc1cccc(/C(N)=N/OC(=O)C23CC4CC(CC(C4)C2)C3)c1	-28	1	-43	2	60*

From PubChem BioAssay
